From ChEMBL document CHEMBL3045750, “New class of algicidal compounds and fungicidal activities derived from a chromene amide of Amyris texana” (2010)
Activity calls are given as the source filed them. The calls are words filed in the database; no cut-off is given here.

What was measured:
Botrytis cinerea [1] = test: Fungicidal activity against Botryotinia fuckeliana assessed as growth inhibition at 100 uM after 72 hr by microbioassay; format: functional; details: read-out: GI
Method in brief: (§1)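 Botrytis cinerea tested in a 96-well dose-response microbioassay alongside other fungal strains, after compounds were first screened by TLC bioautography against C. fragariae. Three concentrations were used (1.0, 10.0, 100.0 μM), with captan as positive standard. Growth inhibition was read 72 h after treatment.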

Colletotrichum fragariae = test: Antifungal activity against Colletotrichum fragariae by TLC bioautography; format: functional, organism-based
Cucumis sativus = test: Phytotoxic activity against Cucumis sativus (cucumber) cotyledon disks assessed as electrolyte leakage; format: functional, organism-based
Agrostis stolonifera = test: Phytotoxic activity against Agrostis stolonifera var. Penncross at 0.1 to 1000 uM; format: functional, organism-based
Method in brief: (§2)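 Germination phytotoxicity assay on lettuce (Lactuca sativa cv. Iceberg, dicot) and bent grass (Agrostis stolonifera cv. Pencross, monocot), with compounds tested across 0.1-1000 μM. Inhibition was scored visually on a 1-5 scale, where 1 is no inhibition and 5 is complete inhibition of germination.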

Lactuca sativa = test: Phytotoxic activity against Lettuce cv. Iceberg (lettuce) at 0.1 to 1000 uM; format: functional, organism-based; method in brief: as §2
Botrytis cinerea [2] = test: Fungicidal activity against Botryotinia fuckeliana assessed as growth inhibition at 10 to 100 uM after 72 hr by microbioassay; format: functional, organism-based; method in brief: as §1

Compound	inhibition of growth at 100 µM (Botrytis cinerea [1]) [%]	Activity (Colletotrichum fragariae)	Activity (Cucumis sativus)	Activity (Agrostis stolonifera)	Activity (Lactuca sativa)	growth inhibition (GI) (Botrytis cinerea [2])
COC(=O)c1ccc2c(c1)OC(C)(C)C=C2	> 50	Active				
CC(C)NCCc1ccc2c(c1)C=CC(C)(C)O2		inactive	inactive	inactive	inactive	
C#CC(C)(C)Oc1ccc(C(=O)OC)cc1		Active				
CC(C)NCc1ccc2c(c1)OC(C)(C)C=C2		inactive		inactive	inactive	
O=C1C2CC=CCC2C(=O)N1SC(Cl)(Cl)Cl (stereo unspecified)						Active
C#CC(C)(C)Oc1cccc(C(=O)OC)c1		Active				
C#CC(C)(C)Oc1ccc(CC(=O)OCC)cc1OC		Active				
COC(=O)c1ccc2c(c1)C=CC(C)(C)O2	> 50	Active				
CC1(C)C=Cc2cc(CO)ccc2O1 [EULATACHROMENE]	30	Active	inactive			
CC(C)CC(=O)N(C)CCc1ccc2c(c1)C=CC(C)(C)O2	80			inactive	inactive	
CCOC(=O)Cc1cc2c(c(OC)c1)OC(C)(C)C=C2		Active				
CC1(C)C=Cc2cc(CCN)ccc2O1		inactive		inactive	inactive	
CC(C)NCCCc1ccc2c(c1)C=CC(C)(C)O2		inactive		inactive	inactive	
CC1(C)C=Cc2c(CO)cccc2O1		Active				
CC1(C)C=Cc2cc(CCCO)ccc2O1	> 50	Active				
CC1(C)C=Cc2cc(CCO)ccc2O1	> 50	Active	inactive	inactive	inactive	
CC(C)NCc1ccc2c(c1)C=CC(C)(C)O2		inactive		inactive	inactive	
COC(=O)Cc1ccc2c(c1)C=CC(C)(C)O2	30	Active		inactive	inactive	
C#CC(C)(C)Oc1ccc(CC(=O)OC)cc1		Active				
COC(=O)CCc1ccc(O)cc1		Active				
COC(=O)CCc1ccc2c(c1)C=CC(C)(C)O2		Active				
COc1cc(CCNC(C)C)cc2c1OC(C)(C)C=C2		inactive		inactive	inactive	
CC(C)NCc1cccc2c1C=CC(C)(C)O2		inactive		inactive	inactive	
C#CC(C)(C)Oc1ccc(CCC(=O)OC)cc1		Active				
CC1(C)C=Cc2ccc(CO)cc2O1	> 50	Active				
COc1cc(CCO)cc2c1OC(C)(C)C=C2		Active				
COC(=O)c1cccc2c1C=CC(C)(C)O2	> 50	Active				
CNCCc1ccc2c(c1)C=CC(C)(C)O2		inactive		inactive	inactive	
